Source: ChEMBL document CHEMBL4351001, “2-Aminoimidazole-based antagonists of the 5-HT6 receptor - A new concept in aminergic GPCR ligand design” (Eur J Med Chem, 2019)

Experiments:
[1] = biological target: 5-hydroxytryptamine receptor 2A (Homo sapiens, UniProt P28223); assay: Displacement of [3H]ketanserin from human 5HT2A receptor expressed in CHOK1 cells incubated for 1 hr by liquid scintillation counter method; type: cell-based
[2] = Solubility of compound in water; type: physicochemical; details: buffer
[3] = biological target: T1, 5-hydroxytryptamine receptor 1A (Homo sapiens, UniProt P08908); assay: Displacement of [3H]-8-OH-DPAT from human 5HT1A receptor expressed in HEK293 cells incubated for 1 hr by liquid scintillation counter method; type: cell-based
T1 sequence (P08908 whole entry): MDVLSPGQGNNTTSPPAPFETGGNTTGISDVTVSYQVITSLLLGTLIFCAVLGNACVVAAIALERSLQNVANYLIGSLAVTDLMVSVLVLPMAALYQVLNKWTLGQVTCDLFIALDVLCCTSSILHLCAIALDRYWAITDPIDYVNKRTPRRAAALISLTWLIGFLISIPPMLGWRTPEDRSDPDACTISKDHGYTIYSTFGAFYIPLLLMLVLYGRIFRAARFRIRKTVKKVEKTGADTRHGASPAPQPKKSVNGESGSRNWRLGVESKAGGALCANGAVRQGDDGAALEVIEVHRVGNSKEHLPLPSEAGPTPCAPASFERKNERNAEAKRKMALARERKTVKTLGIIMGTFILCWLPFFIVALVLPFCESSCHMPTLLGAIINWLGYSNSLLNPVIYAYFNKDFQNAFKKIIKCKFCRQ
Outline: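 HEK293 cells stably expressing human 5-HT1AR; membranes in 50 mM Tris–HCl, 0.1 mM EDTA, 4 mM MgCl2, 10 μM pargyline, 0.1% ascorbate; incubated 1 h at room temperature, then filtered. Nonspecific binding defined with 10 μM 5-HT.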

[4] = biological target: 5-hydroxytryptamine receptor 6 (Homo sapiens, UniProt P50406); assay: Displacement of [3H]LSD from human 5HT6 receptor expressed in HEK293 cells measured after 1 hr by liquid scintillation counter method; type: cell-based
5-hydroxytryptamine receptor 6, sequence (P50406 whole entry): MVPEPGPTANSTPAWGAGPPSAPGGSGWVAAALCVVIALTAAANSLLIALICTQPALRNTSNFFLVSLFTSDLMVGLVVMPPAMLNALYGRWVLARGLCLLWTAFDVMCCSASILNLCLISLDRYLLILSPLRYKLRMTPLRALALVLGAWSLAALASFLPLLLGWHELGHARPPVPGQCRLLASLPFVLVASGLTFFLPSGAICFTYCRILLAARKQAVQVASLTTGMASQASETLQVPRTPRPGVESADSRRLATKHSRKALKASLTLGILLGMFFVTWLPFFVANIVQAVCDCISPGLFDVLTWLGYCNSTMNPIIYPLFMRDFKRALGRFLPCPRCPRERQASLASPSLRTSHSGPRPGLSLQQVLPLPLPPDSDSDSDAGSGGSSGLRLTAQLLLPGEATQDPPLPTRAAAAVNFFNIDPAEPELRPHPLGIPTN

[5] = biological target: D(2) dopamine receptor (Homo sapiens, UniProt P14416); assay: Displacement of [3H]-methylspiperone from human D2 long receptor expressed in HEK293 cells measured after 1 hr by liquid scintillation counter method; type: cell-based
D(2) dopamine receptor, sequence (P14416 whole entry): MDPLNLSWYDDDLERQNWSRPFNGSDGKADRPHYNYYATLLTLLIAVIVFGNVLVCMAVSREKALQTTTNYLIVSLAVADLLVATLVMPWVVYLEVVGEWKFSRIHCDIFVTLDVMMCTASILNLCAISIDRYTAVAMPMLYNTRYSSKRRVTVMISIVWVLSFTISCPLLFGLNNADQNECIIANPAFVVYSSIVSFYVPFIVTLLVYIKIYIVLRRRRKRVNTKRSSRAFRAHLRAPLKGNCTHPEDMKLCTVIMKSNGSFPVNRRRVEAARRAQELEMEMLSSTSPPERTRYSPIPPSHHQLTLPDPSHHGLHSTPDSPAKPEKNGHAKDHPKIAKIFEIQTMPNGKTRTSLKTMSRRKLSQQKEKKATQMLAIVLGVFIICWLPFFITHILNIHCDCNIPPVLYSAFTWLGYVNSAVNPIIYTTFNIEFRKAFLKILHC
Outline: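 HEK293 membranes stably expressing human D2L receptor, incubated 1 h at 37°C, then filtered and retained radioactivity counted; (+)-butaclamol 1 μM defines nonspecific binding. Tested in triplicate at 7–8 concentrations (10⁻¹¹–10⁻⁴ M); Ki via Cheng-Prusoff, averaged over at least two independent experiments.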

[6] = biological target: 5-hydroxytryptamine receptor 7 (Homo sapiens, UniProt P34969); assay: Displacement of [3H]-5-CT from human 5HT7 receptor expressed in HEK293 cells measured after 1 hr by liquid scintillation counter method; type: cell-based
5-hydroxytryptamine receptor 7, sequence (P34969 whole entry): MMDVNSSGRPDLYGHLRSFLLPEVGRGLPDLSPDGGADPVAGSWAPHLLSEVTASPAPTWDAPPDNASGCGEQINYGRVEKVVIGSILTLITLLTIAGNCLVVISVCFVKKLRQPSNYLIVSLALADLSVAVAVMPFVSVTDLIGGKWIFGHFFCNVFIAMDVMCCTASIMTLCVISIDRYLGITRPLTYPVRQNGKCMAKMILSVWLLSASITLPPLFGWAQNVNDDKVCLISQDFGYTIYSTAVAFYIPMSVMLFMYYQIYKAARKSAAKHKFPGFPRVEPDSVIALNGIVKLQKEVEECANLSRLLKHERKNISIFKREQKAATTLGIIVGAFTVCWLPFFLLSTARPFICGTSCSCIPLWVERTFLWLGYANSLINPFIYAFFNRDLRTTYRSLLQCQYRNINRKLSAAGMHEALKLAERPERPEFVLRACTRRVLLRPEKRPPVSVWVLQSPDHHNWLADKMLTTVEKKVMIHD

[7] = in vitro; details: rat

5-hydroxytryptamine receptor 2A, sequence (P28223 whole entry): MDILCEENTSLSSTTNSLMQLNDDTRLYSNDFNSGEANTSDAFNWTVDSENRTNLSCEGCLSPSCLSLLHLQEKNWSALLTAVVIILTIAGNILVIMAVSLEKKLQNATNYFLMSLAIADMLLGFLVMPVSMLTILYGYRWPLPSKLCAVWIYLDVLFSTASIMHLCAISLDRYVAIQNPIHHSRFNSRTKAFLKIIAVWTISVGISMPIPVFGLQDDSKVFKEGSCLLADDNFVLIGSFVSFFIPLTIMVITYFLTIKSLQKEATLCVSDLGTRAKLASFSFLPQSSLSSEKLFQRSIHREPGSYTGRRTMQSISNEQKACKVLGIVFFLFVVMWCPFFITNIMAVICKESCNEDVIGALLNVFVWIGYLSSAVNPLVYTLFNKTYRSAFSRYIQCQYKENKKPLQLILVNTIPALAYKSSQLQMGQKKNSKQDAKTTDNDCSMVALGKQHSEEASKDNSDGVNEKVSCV

Row | solubility [2] | SMILES | Ki ([1]; read-out: Ki) [µM] | Ki ([3]; read-out: Ki) [µM] | also measured
1 | Soluble | CCc1nc(N)[nH]c1-c1cn(S(=O)(=O)c2ccccc2)c2ccc(OC)cc12.Cl | 0.661 | > 10 | –
2 | Soluble | COc1ccc2c(c1)c(-c1cnc(N)[nH]1)cn2S(=O)(=O)c1cccc(F)c1.Cl | – | – | –
3 | Soluble | Cl.Nc1ncc(-c2cn(S(=O)(=O)c3ccccc3)c3ccccc23)[nH]1 | 0.891 | 0.126 | –
4 | Soluble | CCc1nc(N)[nH]c1-c1cn(S(=O)(=O)c2ccccc2)c2ccccc12.Cl | 0.107 | – | –
5 | Insoluble | COc1ccc2c(c1)c(-c1[nH]c(NCCc3ccccc3)nc1C)cn2S(=O)(=O)c1ccccc1 | 1.91 | – | Ki [4]: 0.083 µM; Ki [5]: 2.14 µM; Ki ([3]; hek293): Not Active; Ki ([6]; hek293): Not Active
6 | – | Fc1ccc2c(CCNCc3cccc(OCC(F)(F)C(F)F)c3)c[nH]c2c1 [IDALOPIRDINE] | – | – | microsomal CLint ([7]; microsomes): 99.3 µL/min/mg
7 | Insoluble | COc1ccc2c(c1)c(-c1[nH]c(NCc3ccccc3)nc1C)cn2S(=O)(=O)c1ccccc1 | – | – | Ki ([3]; hek293): Not Active
8 | Insoluble | COc1ccc2c(c1)c(-c1cnc(NC(C)=O)[nH]1)cn2S(=O)(=O)c1ccccc1 | – | > 10 | –
9 | Soluble | Cl.Nc1ncc(-c2cccc3c2ccn3S(=O)(=O)c2ccccc2)[nH]1 | 2.29 | – | –
10 | Insoluble | CC(=O)Nc1ncc(-c2cn(S(=O)(=O)c3ccccc3)c3ccccc23)[nH]1 | – | > 10 | –
11 | Soluble | COc1ccc2c(c1)c(-c1[nH]c(N)nc1C)cn2S(=O)(=O)c1cccc(F)c1.Cl | 1.12 | > 10 | –
12 | Insoluble | COc1ccc2c(c1)c(-c1c(C)nc(N)n1CC(F)F)cn2S(=O)(=O)c1ccccc1 | 3.24 | – | Ki [4]: 0.157 µM; Ki [5]: 3.8 µM; Ki ([3]; hek293): Not Active; Ki ([6]; hek293): Not Active
13 | Insoluble | CCC(=O)Nc1nc(C)c(-c2ccc3ccn(S(=O)(=O)c4ccccc4)c3c2)[nH]1 | 7.41 | – | –
14 | Insoluble | CCC(=O)Nc1nc(CC)c(-c2cn(S(=O)(=O)c3ccccc3)c3ccc(OC)cc23)[nH]1 | – | – | –
15 | Soluble | COc1ccc2c(c1)c(-c1[nH]c(N)nc1C)cn2S(=O)(=O)c1ccccc1.Cl | 0.676 | > 10 | –
16 | Insoluble | COc1ccc2c(c1)c(-c1nc(N)sc1C)cn2S(=O)(=O)c1ccc2ccccc2c1 | – | – | –
17 | Insoluble | CC(=O)Nc1nc(C)c(-c2cn(S(=O)(=O)c3cccc4ccccc34)c3ccccc23)[nH]1 | – | – | –
18 | Soluble | COc1ccc2c(c1)c(-c1[nH]c(N)nc1C)cn2S(=O)(=O)c1ccc2ccccc2c1.Cl | 1.05 | – | –
19 | – | O=S(=O)(c1ccccc1)c1cnc2c(N3CCNCC3)cccc2c1 [INTEPIRDINE] | – | – | microsomal CLint ([7]; liver microsomes): 6.6 µL/min/mg
20 | Insoluble | COc1ccc2c(c1)c(-c1nc(N)sc1C)cn2S(=O)(=O)c1ccccc1 | 2.46 | – | –
21 | Insoluble | CCC(=O)Nc1nc(C)c(-c2cn(S(=O)(=O)c3cccc4ccccc34)c3ccc(OC)cc23)[nH]1 | – | – | –
22 | Insoluble | CC(=O)Nc1nc(C)c(-c2c(C)n(S(=O)(=O)c3ccccc3)c3ccccc23)[nH]1 | – | > 10 | –
23 | Insoluble | COc1ccc2c(c1)c(-c1nc(N)sc1C)cn2S(=O)(=O)c1cccc2ccccc12 | – | – | –
24 | Insoluble | Cc1sc(N)nc1-c1cn(S(=O)(=O)c2cccc3ccccc23)c2ccccc12 | – | – | Ki [1]: Not Active; Ki ([3]; hek293): Not Active
25 | – | COc1ccc2c(c1)c(-c1[nH]c(N)nc1C)cn2S(=O)(=O)c1cccc2ccccc12 | 1.66 | > 10 | –
26 | Insoluble | Cc1sc(N)nc1-c1cn(S(=O)(=O)c2ccccc2)c2ccccc12 | – | – | Ki ([3]; hek293): Not Active

Row | SMILES | solubility [2] | Ki ([1]; read-out: Ki) [µM] | Ki ([3]; read-out: Ki) [µM] | also measured
27 | CCC(=O)Nc1nc(C)c(-c2cccc3c2ccn3S(=O)(=O)c2ccccc2)[nH]1 | Insoluble | > 10 | > 10 | –
28 | CCc1nc(NC(C)=O)[nH]c1-c1cn(S(=O)(=O)c2ccccc2)c2ccc(OC)cc12 | Insoluble | > 10 | > 10 | –
29 | COc1ccc2c(c1)c(-c1[nH]c(NC(C)=O)nc1C)cn2S(=O)(=O)c1ccc2ccccc2c1 | Insoluble | > 10 | – | –
30 | CCC(=O)Nc1nc(C)c(-c2cn(S(=O)(=O)c3cccc4ccccc34)c3ccccc23)[nH]1 | Insoluble | > 10 | – | –
31 | CCc1nc(NC(C)=O)[nH]c1-c1cn(S(=O)(=O)c2ccccc2)c2ccccc12 | Insoluble | > 10 | – | –
32 | COc1ccc2c(c1)c(-c1[nH]c(NC(=O)Cc3ccccc3)nc1C)cn2S(=O)(=O)c1ccccc1 | Insoluble | > 10 | – | Ki [4]: 0.003 µM; Ki [5]: > 10 µM; Ki ([6]; read-out: Ki): > 10 µM
33 | COc1ccc2c(c1)c(-c1[nH]c3nccc[n+]3c1C)cn2S(=O)(=O)c1ccccc1.[Br-] | Soluble | > 10 | > 10 | –
34 | CCC(=O)Nc1nc(C)c(-c2cn(S(=O)(=O)c3cccc(F)c3)c3ccc(OC)cc23)[nH]1 | Insoluble | > 10 | > 10 | –
35 | CCC(=O)Nc1nc(C)c(-c2cn(S(=O)(=O)c3ccc4ccccc4c3)c3ccc(OC)cc23)[nH]1 | Insoluble | > 10 | – | –
36 | CC(=O)N1CCn2c1nc(C)c2-c1cn(S(=O)(=O)c2ccccc2)c2ccccc12 | Insoluble | > 10 | > 10 | –
37 | COc1ccc2c(c1)c(-c1[nH]c3cccc[n+]3c1C)cn2S(=O)(=O)c1ccccc1.[Br-] | Soluble | > 10 | – | –
38 | COc1ccc2c(c1)c(-c1[nH]c(NC(C)=O)nc1C)cn2S(=O)(=O)c1ccccc1 | Insoluble | > 10 | > 10 | –
39 | COc1ccc2c(c1)c(-c1[nH]c(NC(C)=O)nc1C)cn2S(=O)(=O)c1cccc(F)c1 | Insoluble | > 10 | > 10 | –
40 | COc1ccc2c(c1)c(-c1cnc(NC(C)=O)[nH]1)cn2S(=O)(=O)c1cccc(F)c1 | Insoluble | > 10 | – | –
41 | CC(=O)N1CCCn2c1nc(C)c2-c1cn(S(=O)(=O)c2ccccc2)c2ccccc12 | Insoluble | > 10 | > 10 | –
42 | COc1ccc2c(c1)c(-c1[nH]c(NC(C)=O)nc1C)cn2S(=O)(=O)c1cccc2ccccc12 | Insoluble | > 10 | – | –
